In ChEMBL document CHEMBL4177580, “New 5-HT1A, 5HT2A and 5HT2C receptor ligands containing a picolinic nucleus: Synthesis, in vitro and in vivo pharmacological evaluation” (Bioorg Med Chem, 2017):
pEC50, pKi: −log10 of the molar value. Active and inactive are the calls of the source. The calls are words filed in the database; no cut-off is given here.

Legend:
[1] = target: T1, 5-hydroxytryptamine receptor 1A (Rattus norvegicus, UniProt P19327); assay: Displacement of [3H]-8-OH-DPAT from serotonin 5-HT1A receptor in Sprague-Dawley rat brain cortex homogenates incubated for 30 mins by liquid scintillation spectrometry
T1 sequence (P19327 whole entry): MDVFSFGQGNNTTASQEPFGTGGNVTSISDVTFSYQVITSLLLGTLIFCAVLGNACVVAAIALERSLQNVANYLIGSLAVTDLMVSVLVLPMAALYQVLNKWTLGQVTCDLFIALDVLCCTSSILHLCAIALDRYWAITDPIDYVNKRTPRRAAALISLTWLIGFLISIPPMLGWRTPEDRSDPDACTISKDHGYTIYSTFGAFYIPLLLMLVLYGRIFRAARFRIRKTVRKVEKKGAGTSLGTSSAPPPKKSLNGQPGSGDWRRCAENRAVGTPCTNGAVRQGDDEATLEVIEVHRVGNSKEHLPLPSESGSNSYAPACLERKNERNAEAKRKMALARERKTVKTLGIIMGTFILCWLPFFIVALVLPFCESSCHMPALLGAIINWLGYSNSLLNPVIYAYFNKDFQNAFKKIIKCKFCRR

Mus musculus [2] = assay: Induction of hypothermia in Swiss albino mouse assessed as reduction in body temperature at 5 mg/kg, ip measured after 60 mins post dose; format: functional, organism-based
Procedure, shortened: (§1)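 Normothermic male Swiss albino mice. Rectal temperature was taken by thermistor thermometer over 180 min (60 min before to 120 min after injection). Initial temperature was the mean of the readings at 60 and 30 min predose. Later readings were at 30, 60, 90 and 120 min, with Δt = final − initial. Data are mean ± SEM, by two-way ANOVA with Bonferroni test.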

Mus musculus [3] = assay: Induction of hypothermia in Swiss albino mouse assessed as reduction in body temperature at 5 mg/kg, ip measured after 30 mins post dose; format: functional, organism-based; procedure, shortened: as §1
Mus musculus [4] = assay: In-vivo 5-HT1A receptor agonist activity in Swiss albino mouse assessed as induction of lower lip retraction by measuring lower lip retraction score at 1 mg/kg, ip dosed 15 mins before test; format: functional, organism-based
[5] = target: T2, 5-hydroxytryptamine receptor 2A (Rattus norvegicus, UniProt P14842); assay: Displacement of [3H]ketanserin from serotonin 5-HT2A receptor in Sprague-Dawley rat brain cortex homogenates incubated for 15 mins by liquid scintillation spectrometry
T2 sequence (P14842 whole entry): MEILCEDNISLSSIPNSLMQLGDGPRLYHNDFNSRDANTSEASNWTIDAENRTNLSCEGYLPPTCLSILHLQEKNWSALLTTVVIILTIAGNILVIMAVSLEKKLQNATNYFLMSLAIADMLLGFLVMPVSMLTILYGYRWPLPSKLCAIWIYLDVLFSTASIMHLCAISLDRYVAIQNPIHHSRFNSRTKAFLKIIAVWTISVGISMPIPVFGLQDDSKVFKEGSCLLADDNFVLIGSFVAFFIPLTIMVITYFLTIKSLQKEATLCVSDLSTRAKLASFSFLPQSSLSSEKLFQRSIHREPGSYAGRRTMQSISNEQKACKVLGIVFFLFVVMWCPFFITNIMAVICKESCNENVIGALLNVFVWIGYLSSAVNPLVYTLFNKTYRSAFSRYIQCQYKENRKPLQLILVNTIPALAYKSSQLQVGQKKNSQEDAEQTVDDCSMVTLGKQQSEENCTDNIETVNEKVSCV

[6] = target: T3, 5-hydroxytryptamine receptor 2C (Rattus norvegicus, UniProt P08909); assay: Displacement of [3H]mesulergine from serotonin 5-HT2C receptor in Sprague-Dawley rat brain cortex homogenates incubated for 15 mins by liquid scintillation spectrometry
T3 sequence (P08909 whole entry): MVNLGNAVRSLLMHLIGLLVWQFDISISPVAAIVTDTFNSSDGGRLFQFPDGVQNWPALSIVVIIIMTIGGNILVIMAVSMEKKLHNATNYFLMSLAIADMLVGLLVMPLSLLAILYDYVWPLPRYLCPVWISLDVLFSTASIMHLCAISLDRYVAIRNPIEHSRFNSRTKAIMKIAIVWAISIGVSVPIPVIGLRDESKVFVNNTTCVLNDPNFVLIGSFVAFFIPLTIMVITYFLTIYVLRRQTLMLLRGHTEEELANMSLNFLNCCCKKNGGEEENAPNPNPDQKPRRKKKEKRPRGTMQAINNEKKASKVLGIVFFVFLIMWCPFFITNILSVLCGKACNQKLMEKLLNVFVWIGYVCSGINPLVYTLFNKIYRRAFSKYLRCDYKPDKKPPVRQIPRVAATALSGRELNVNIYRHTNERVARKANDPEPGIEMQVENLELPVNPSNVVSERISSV

[7] = target: T2, 5-hydroxytryptamine receptor 2A; assay: Antagonist activity at 5-HT2A receptor in Sprague-Dawley rat ielum assessed as reduction in 5-HT-evoked contraction; format: functional; conditions: for pEC50: read-out: EC50
Procedure, shortened: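 Ileum segments from CO2-asphyxiated rats, longitudinal contractions recorded isotonically (0.5 g load) in 20 mL Krebs at 37°C gassed with 95% O2/5% CO2; 60 min equilibration, then three additions of 5-HT (10^-5 M) for stable control contractions. Compounds dissolved in DMSO (<0.01%), 10 min contact per concentration. IC50 (50% inhibition of 5-HT contraction) and Emax derived by curve fitting; mean (SEM).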

[8] = target: 5-hydroxytryptamine receptor 2A (Rattus norvegicus) (UniProt P14842); assay: Antagonist activity at 5-HT2A receptor in Sprague-Dawley rat ielum assessed as reduction in 5-HT-evoked contraction relative to control; format: functional
Chain of 5-hydroxytryptamine receptor 2A (Rattus norvegicus) (P14842 whole entry): as the sequence (P14842 whole entry) above

[9] = target: 5-hydroxytryptamine receptor 2A (Rattus norvegicus) (UniProt P14842); assay: Agonist activity at 5-HT2A receptor in Sprague-Dawley rat ileum assessed as induction of contraction; format: functional
[10] = target: 5-hydroxytryptamine receptor 2A (Rattus norvegicus) (UniProt P14842); assay: Antagonist activity at 5-HT2A receptor in Sprague-Dawley rat ielum assessed as reduction in 5-HT-evoked contraction at 10 uM
Mus musculus [11] = assay: Antidepressant-like activity in Swiss albino mouse assessed as reduction in immobility time at 15 mg/kg, ip dosed 1 hr before test by forced swimming test; format: functional, organism-based
Procedure, shortened: (§2)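 Male Swiss albino mice (18-24 g). The reference drug was diluted in saline and given ip (10 ml/kg) 1 h before testing. Each mouse swam for 6 min in a cylinder (25 cm high, 10 cm diameter) holding 10 cm of water at 23-25°C. Immobility was timed over the last 4 min. Data are mean ± SEM, analysed by one-way ANOVA with Dunnett's test.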

Mus musculus [12] = assay: Antidepressant-like activity in Swiss albino mouse assessed as reduction in immobility time at 20 mg/kg, ip dosed 1 hr before test by forced swimming test; format: functional, organism-based; procedure, shortened: as §2
Mus musculus [13] = assay: Anxiolytic-like activity in Swiss albino mouse assessed as increase in time spent in open arms at 5 mg/kg measured for 5 mins test period by elevated plus maze test; format: functional, organism-based
Procedure, shortened: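 Male Swiss albino mice (18-24 g) were tested in the elevated plus-maze by Lister's method. The reference drug was diluted in saline and given ip (10 ml/kg). Time in open arms was recorded. Results are mean ± SEM, analysed by one-way ANOVA and post hoc test, with the observer blind to treatment.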

[14] = target: 5-hydroxytryptamine receptor 2A (Rattus norvegicus) (UniProt P14842); conditions: Sprague-Dawley, 0.1 uM
[15] = target: 5-hydroxytryptamine receptor 2A (Rattus norvegicus) (UniProt P14842); conditions: Sprague-Dawley, 0.3 uM

Compound | pKi [1] | pKi [5] | pKi [6] | other results
CCN(CC)C1CCc2cccc(O)c2C1 (stereo not given) | 9.10 |  |  | Activity (Mus musculus [2]): Active; Activity (Mus musculus [3]): Active; Activity (Mus musculus [4]): Active
COc1ccc(N2CCN(CCCNC(=O)c3ccccn3)CC2)cc1 | < 5.00 | < 5.00 | < 5.00 | 
O=C(NCCN1CCN(c2ccccc2F)CC1)c1ccccn1 | 6.80 | < 5.00 | < 5.00 | 
O=C(NCCCN1CCN(C(c2ccc(F)cc2)c2ccc(F)cc2)CC1)c1ccccn1 |  |  |  | pEC50 [7]: 5.69; Emax [8]: 68.4%; Activity [9]: inactive
N#Cc1ccccc1N1CCN(CCNC(=O)c2ccccn2)CC1 | 7.13 | 6.21 | < 5.00 | 
CN1[C@@H]2CC[C@H]1C[C@@H](OC(=O)C(CO)c1ccccc1)C2 (stereo not given in full) |  |  |  | inhibition [10]: inactive
CCOc1ccccc1N1CCN(CCNC(=O)c2ccccn2)CC1 | 7.26 | < 5.00 | < 5.00 | 
Cc1cccc(N2CCN(CCNC(=O)c3ccccn3)CC2)c1C | 6.67 | < 5.00 | < 5.00 | 
O=C(NCCCN1CCN(c2ccccc2F)CC1)c1ccccn1 | 6.64 | 6.49 | < 5.00 | 
O=C(NCCCN1CCN(c2ncccn2)CC1)c1ccccn1 | 6.30 | 7.77 | < 5.00 | pEC50 [7]: 6.08; Emax [8]: 32.1%; Activity [9]: inactive
CCOc1ccccc1N1CCN(CCCNC(=O)c2ccccn2)CC1 | 7.07 | 6.92 | 7.10 | 
COc1ccccc1N1CCN(CCNC(=O)c2ccccn2)CC1 | 6.22 | 10.65 | < 5.00 | pEC50 [7]: 5.37; Emax [8]: 33.7%; Activity [9]: inactive
Cc1ccc(N(CC2=NCCN2)c2cccc(O)c2)cc1 |  |  |  | inhibition [10]: inactive
O=C(NCCN1CCN(c2ccccn2)CC1)c1ccccn1 | 7.49 | < 5.00 | < 5.00 | 
O=C(NCCCN1CCN(c2ccc(Cl)c(Cl)c2)CC1)c1ccccn1 | 6.74 | 7.04 | 8.02 | pEC50 [7]: 6.11; Emax [8]: 26.7%; Activity [9]: inactive
COc1ccccc1N1CCN(CCCNC(=O)c2ccccn2)CC1 | 7.40 | < 5.00 | 6.89 | 
O=C(NCCCN1CCN(C(c2ccccc2)c2ccc(Cl)cc2)CC1)c1ccccn1 (stereo not given) | 6.35 | 6.14 | < 5.00 | 
O=C(NCCCN1CCN(c2ccc(Cl)cc2)CC1)c1ccccn1 | 7.17 | 6.43 | 7.40 | 
O=C(NCCN1CCN(c2cccc(Cl)c2)CC1)c1ccccn1 | 6.57 | 6.51 | 7.04 | 
N#Cc1ccccc1N1CCN(CCCNC(=O)c2ccccn2)CC1 | 6.97 | < 5.00 | 6.89 | 
O=C(NCCN1CCN(c2cccc(C(F)(F)F)c2)CC1)c1ccccn1 |  |  |  | pEC50 [7]: 6.79; Emax [8]: 48.4%; Activity [9]: inactive
O=C(NCCCN1CCN(c2cccc(C(F)(F)F)c2)CC1)c1ccccn1 | 7.75 | < 5.00 | < 5.00 | 

Compound | pKi [1] | pKi [5] | pKi [6] | other results
O=C(NCCN1CCN(c2ccccc2Cl)CC1)c1ccccn1 | 6.39 | < 5.00 | 6.57 | 
O=C(NCCN1CCN(c2ccc(F)cc2)CC1)c1ccccn1 | 7.09 | 6.62 | 7.10 | 
O=C(NCCCN1CCN(c2ccccc2Cl)CC1)c1ccccn1 | 7.15 | 6.12 | 5.98 | 
O=C(NCCCN1CCN(c2cccc(Cl)c2)CC1)c1ccccn1 | 7.23 | 7.09 | 7.00 | 
CNCCC(Oc1ccc(C(F)(F)F)cc1)c1ccccc1 (stereo not given) |  |  |  | Activity (Mus musculus [11]): Active; Activity (Mus musculus [12]): Active
O=C(NCCN1CCN(c2cccc3ccccc23)CC1)c1ccccn1 | 7.68 | 7.04 | 6.94 | 
O=C1CC2(CCCC2)CC(=O)N1CCCCN1CCN(c2ncccn2)CC1 |  |  |  | Activity (Mus musculus [13]): Active
O=C(NCCN1CCN(c2ccccc2)CC1)c1ccccn1 | 6.79 | 7.27 | < 5.00 | EC50 [7]: Not Active
O=C(NCCN1CCN(C(=O)c2ccco2)CC1)c1ccccn1 | < 5.00 | < 5.00 | < 5.00 | 
O=C(NCCCN1CCN(c2ccccc2)CC1)c1ccccn1 | 6.98 | 6.56 | 6.95 | 
O=C(NCCCN1CCN(C(=O)c2ccco2)CC1)c1ccccn1 | < 5.00 |  | < 5.00 | pEC50 [7]: 6.11; Emax [8]: 53.1%; Activity [9]: inactive
O=C(NCCN1CCN(Cc2ccc3c(c2)OCO3)CC1)c1ccccn1 | < 5.00 | < 5.00 | 7.21 | 
O=C(NCCCN1CCN(Cc2ccc3c(c2)OCO3)CC1)c1ccccn1 | < 5.00 |  | < 5.00 | pEC50 [7]: 5.19; Emax [8]: 75.5%; Activity [9]: inactive
O=C(NCCN1CCN(C(c2ccc(F)cc2)c2ccc(F)cc2)CC1)c1ccccn1 | < 5.00 |  |  | 
COc1ccc(N2CCN(CCNC(=O)c3ccccn3)CC2)cc1 | 6.86 | 8.03 | < 5.00 | EC50 [7]: Not Active
Cc1cccc(N2CCN(CCCNC(=O)c3ccccn3)CC2)c1C | 7.05 | < 5.00 | 6.98 | 
O=C(NCCCN1CCN(c2cccc3ccccc23)CC1)c1ccccn1 | 7.36 | 6.67 | < 5.00 | 
O=C(NCCN1CCN(C(c2ccccc2)c2ccc(Cl)cc2)CC1)c1ccccn1 (stereo not given) | 6.27 | 6.30 | 7.30 | 
O=C(NCCCN1CCN(c2ccccn2)CC1)c1ccccn1 | 6.31 | < 5.00 | 6.85 | 
O=C(NCCCN1CCN(c2ccc(F)cc2)CC1)c1ccccn1 | < 5.00 | 6.79 | 7.93 | 
O=C(c1ccc(F)cc1)C1CCN(CCn2c(=O)[nH]c3ccccc3c2=O)CC1 |  |  |  | inhibition [14]: Active
NC1=N[C@H](O)[C@H]2[C@H]3O[C@]4(O)O[C@@H]([C@H](O)[C@@]2(N1)[C@@H]4O)[C@]3(O)CO |  |  |  | inhibition [15]: inactive
